Measurements reported in ChEMBL document CHEMBL1649560, “Beta-lactamase-mediated beta-lactam resistance in Campylobacter species: prevalence of Cj0299 (bla OXA-61) and evidence for a novel beta-Lactamase in C. jejuni” (2009).
≈ marks a conversion by molar mass, not a printed value.

Columns and labels:
Assay type in all cases: functional
Campylobacter jejuni [1] = assay: Antibacterial activity against bla gene-positive and nitrocefin reaction-positive beta-lactamase harboring Campylobacter jejuni isolate P1093 by NCCLS agar doubling dilution method
In short: (§1)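 MICs of β-lactams by agar doubling dilution following the NCCLS (CLSI) Campylobacter Working Group procedure, with C. jejuni NCTC 11168 and C. coli NCTC 11366 as controls. Isolates were from UK poultry flocks. β-Lactamase status was set by Cj0299 PCR (281-bp amplimer) and by a nitrocefin colour change of sonicated lysate within 5 min, or within 30 min on repeat.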

Campylobacter jejuni [2] = assay: Antibacterial activity against Campylobacter jejuni isolate P338 harboring blaOXA-61::cat gene by NCCLS agar doubling dilution method
In short: (§2)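 Agar doubling dilution MICs (NCCLS/CLSI Campylobacter Working Group method) against Cj0299-inactivated mutants. Mutants were made by transforming the C. jejuni isolate with pCI and selecting on Mueller-Hinton agar with 10 μg/ml chloramphenicol for 3–5 days. Chromosomal insertion was confirmed by PCR with Cj0299 and cat primers.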

Campylobacter jejuni [3] = assay: Antibacterial activity against bla gene-negative and nitrocefin reaction-positive beta-lactamase harboring Campylobacter jejuni isolate P843 by NCCLS agar doubling dilution method; in short: as §1
Campylobacter jejuni [4] = assay: Antibacterial activity against bla gene-positive and nitrocefin reaction-negative beta-lactamase harboring Campylobacter jejuni isolate P1698 by NCCLS agar doubling dilution method; in short: as §1
Campylobacter jejuni [5] = assay: Antibacterial activity against bla gene-positive and nitrocefin reaction-positive beta-lactamase harboring Campylobacter jejuni isolate P316 by NCCLS agar doubling dilution method
In short: (§3)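 MICs by agar doubling dilution per the NCCLS (now CLSI) Campylobacter Working Group method. Isolates came from UK chicken flocks (feces, ceca or farm environment), 2000–2006. C. jejuni NCTC 11168 and C. coli NCTC 11366 served as control strains. The ampicillin resistance cutoff was 8 μg/ml; BSAC/CLSI Enterobacteriaceae guidelines were used for other agents.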

Campylobacter jejuni [6] = assay: Antibacterial activity against bla gene-positive and nitrocefin reaction-positive beta-lactamase harboring Campylobacter jejuni isolate P1730 by NCCLS agar doubling dilution method; in short: as §3
Campylobacter coli [7] = assay: Antibacterial activity against Campylobacter coli by NCCLS agar doubling dilution method
In short: (§4)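 MICs by agar doubling dilution following the NCCLS (CLSI) Campylobacter Working Group procedure, applied to ampicillin- and amoxicillin-resistant isolates from UK chicken flocks (2000–2006). C. jejuni NCTC 11168 and C. coli NCTC 11366 served as control strains. Resistance was called at an ampicillin cutoff of 8 μg/ml. Other agents were judged against Enterobacteriaceae guidelines (BSAC, CLSI).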

Campylobacter jejuni [8] = assay: Antibacterial activity against bla gene-negative and nitrocefin reaction-negative beta-lactamase harboring Campylobacter jejuni isolate P1962 by NCCLS agar doubling dilution method; in short: as §1
Campylobacter jejuni [9] = assay: Antibacterial activity against bla gene-negative and nitrocefin reaction-positive beta-lactamase harboring Campylobacter jejuni isolate P854 by NCCLS agar doubling dilution method; in short: as §1
Campylobacter jejuni [10] = assay: Antibacterial activity against bla gene-positive and nitrocefin reaction-positive beta-lactamase harboring Campylobacter jejuni isolate P1650 by NCCLS agar doubling dilution method; in short: as §1
Campylobacter jejuni [11] = assay: Antibacterial activity against Campylobacter jejuni isolate P1093 harboring blaOXA-61::cat gene by NCCLS agar doubling dilution method; in short: as §2
Campylobacter jejuni [12] = assay: Antibacterial activity against Campylobacter jejuni by NCCLS agar doubling dilution method; in short: as §4
Campylobacter jejuni [13] = assay: Antibacterial activity against bla gene-negative and nitrocefin reaction-negative beta-lactamase harboring Campylobacter jejuni isolate P835 by NCCLS agar doubling dilution method; in short: as §1
Campylobacter jejuni [14] = assay: Antibacterial activity against bla gene-positive and nitrocefin reaction-negative beta-lactamase harboring Campylobacter jejuni isolate P1699 by NCCLS agar doubling dilution method; in short: as §1
Campylobacter coli [15] = assay: Antibacterial activity against bla gene-positive and nitrocefin reaction-positive beta-lactamase harboring Campylobacter coli isolate P321 by NCCLS agar doubling dilution method; in short: as §1
Campylobacter jejuni [16] = assay: Antibacterial activity against bla gene-positive and nitrocefin reaction-negative beta-lactamase harboring Campylobacter jejuni NCTC 11168 by NCCLS agar doubling dilution method; in short: as §1
Campylobacter coli [17] = assay: Antibacterial activity against bla-positive and beta-lactamase-weakly positive Campylobacter coli isolate P1627 by NCCLS agar doubling dilution method; in short: as §3
Campylobacter jejuni [18] = assay: Antibacterial activity against Campylobacter jejuni isolate P270 harboring blaOXA-61::cat gene by NCCLS agar doubling dilution method
Campylobacter jejuni [19] = assay: Antibacterial activity against bla gene-positive and nitrocefin reaction-positive beta-lactamase harboring Campylobacter jejuni isolate P286 by NCCLS agar doubling dilution method; in short: as §3
Campylobacter jejuni [20] = assay: Antibacterial activity against bla gene-positive and nitrocefin reaction-positive beta-lactamase harboring Campylobacter jejuni isolate P338 by NCCLS agar doubling dilution method; in short: as §3
Campylobacter coli [21] = assay: Antibacterial activity against bla gene-positive and nitrocefin reaction-positive beta-lactamase harboring Campylobacter coli isolate P1826 by NCCLS agar doubling dilution method; in short: as §1
Campylobacter jejuni [22] = assay: Antibacterial activity against bla gene-positive and nitrocefin reaction-positive beta-lactamase harboring Campylobacter jejuni isolate P305 by NCCLS agar doubling dilution method; in short: as §3
Campylobacter jejuni [23] = assay: Antibacterial activity against bla gene-negative and nitrocefin reaction-negative beta-lactamase harboring Campylobacter jejuni isolate P850 by NCCLS agar doubling dilution method; in short: as §1
Campylobacter jejuni [24] = assay: Antibacterial activity against bla gene-positive and nitrocefin reaction-positive beta-lactamase harboring Campylobacter jejuni isolate P285 by NCCLS agar doubling dilution method; in short: as §3
Campylobacter jejuni [25] = assay: Antibacterial activity against bla gene-positive and nitrocefin reaction-positive beta-lactamase harboring Campylobacter jejuni isolate P790 by NCCLS agar doubling dilution method; in short: as §3
Campylobacter jejuni [26] = assay: Antibacterial activity against bla gene-positive and nitrocefin reaction-positive beta-lactamase harboring Campylobacter jejuni isolate P1618 by NCCLS agar doubling dilution method; in short: as §1

Compound `Cc1onc(-c2ccccc2Cl)c1C(=O)N[C@@H]1C(=O)N2[C@@H]1SC(C)(C)[C@@H]2C(=O)O` [CLOXACILLIN] has an MIC (Campylobacter jejuni [1]) of 512 µg/mL (≈ 1170 µM), an MIC (Campylobacter jejuni [2]) of 128 µg/mL (≈ 294 µM) and an MIC (Campylobacter jejuni [3]) greater than 256 µg/mL. The MIC (Campylobacter jejuni [4]) was 128 µg/mL (≈ 294 µM), the MIC (Campylobacter jejuni [5]) was 256 µg/mL (≈ 587 µM) and the MIC (Campylobacter jejuni [6]) was 256 µg/mL (≈ 587 µM). For the same compound, the MIC (Campylobacter coli [7]) was 256 µg/mL (≈ 587 µM), the MIC50 (Campylobacter coli [7]) was 256 µg/mL (≈ 587 µM) and the MIC90 (Campylobacter coli [7]) was greater than 256 µg/mL. It also gave an MIC (Campylobacter jejuni [8]) of 256 µg/mL (≈ 587 µM), an MIC (Campylobacter jejuni [9]) of 256 µg/mL (≈ 587 µM) and an MIC (Campylobacter jejuni [10]) of 256 µg/mL (≈ 587 µM). For the same compound, the MIC (Campylobacter jejuni [11]) was 256 µg/mL (≈ 587 µM), the MIC50 (Campylobacter jejuni [12]) was 256 µg/mL (≈ 587 µM) and the MIC90 (Campylobacter jejuni [12]) was greater than 256 µg/mL. The MIC (Campylobacter jejuni [13]) was 256 µg/mL (≈ 587 µM), the MIC (Campylobacter jejuni [14]) was 256 µg/mL (≈ 587 µM) and the MIC (Campylobacter coli [15]) was 256 µg/mL (≈ 587 µM). For the same compound, the MIC (Campylobacter jejuni [16]) was 128 µg/mL (≈ 294 µM), the MIC (Campylobacter coli [17]) was 256 µg/mL (≈ 587 µM) and the MIC (Campylobacter jejuni [18]) was 128 µg/mL (≈ 294 µM). The MIC (Campylobacter jejuni [19]) was 256 µg/mL (≈ 587 µM), the MIC (Campylobacter jejuni [20]) was 128 µg/mL (≈ 294 µM) and the MIC (Campylobacter coli [21]) was 256 µg/mL (≈ 587 µM). For the same compound, the MIC (Campylobacter jejuni [22]) was 256 µg/mL (≈ 587 µM), the MIC (Campylobacter jejuni [23]) was 256 µg/mL (≈ 587 µM) and the MIC (Campylobacter jejuni [24]) was 256 µg/mL (≈ 587 µM). The MIC (Campylobacter jejuni [25]) was greater than 256 µg/mL and the MIC (Campylobacter jejuni [26]) was 128 µg/mL (≈ 294 µM).
